A selection: hits, their analogues and other compounds. The true share with any hit is near 1.4%.
NR2E3 ag-1 – activates human photoreceptor nuclear receptor NR2E3. Q9Y5X4. GST-NR2E3/biotin-RetCOR TR-FRET, 1536-well. inhibition of corepressor binding, % at 4.78 µM. 0.12% of 320,000 active. AID 2300;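 active = percent inhibition above the cutoff of mean plus 3 SD of all tested compounds, set per screening campaign, cut at about 20% in these data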
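Test system: GST-NR2E3 and biotin-RetCOR proteins | Quantity: 1.35 nM GST-tagged NR2E3 final | Medium: Tris pH 7.5 | Also added: 7 nM biotin-RetCOR | Dosing: Compound at 4.8 µM, single dose | Timing: 5 h at 4 °C | Detection: Time-resolved FRET | Read-out basis: Percent inhibition | Benchmarks: Biotin wells as high control, 0.6% DMSO wells as low control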
PG9 binder – small molecules binding HIV-1 gp120 antibody PG9 | inhibition, % at 6.7 µM | TR-FRET gp120-PG9 antibody binding | 0.43% of 360,000 active; in the data active = inhibition above about 8.5%
NR1D1 modulator – Rev-erb alpha (human) modulation. Rev-erbα–FITC-DNA binding, fluorescence polarization, 90 min. 0.79% of 370,000 active. AID 1259318. activity, % at 10 µM;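 active = activity above about 14%, limit read from the data; passing the limit was not always enough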
NR2E3 ag-2 – activates human NR2E3 receptor. Q9Y5X4. CHO-S Gal4-NCOR/VP16-NR2E3 two-hybrid, luciferase. inhibition of corepressor binding, % at 3.98 µM. 0.35% of 360,000 active;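 active = inhibition above the mean of all tested compounds plus 3 SD, cut at about 70% in these data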;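 also: higher means lower luciferase signal from less NR2E3 corepressor binding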
NR2E3 agonist cf – NR2E3 (human) agonism, confirmation; AID 2379; activation (reported as inhibition), % at 3.98 µM; 39% of 360 active; cell-free NR2E3 corepressor release, TR-FRET, 5 h; shares compounds with NR2E3 ag-1; in the data active = activation above about 20%
PPARg-NCOR2 ag – counter-screen for NR2E3 agonists: human PPARgamma-NCOR2 interaction agonists; inhibition, % at 3.98 µM; shares compounds with NR2E3 ag-1; 45% of 360 active; AID 504787; TR-FRET PPARg-NCOR2 coregulator interaction, biochemical; in the data active = inhibition above about 20%
A number is an active result.

Results for COc1ccc(NC(=O)CCNS(=O)(=O)c2cc(Br)ccc2Br)cc1S(N)(=O)=O ?
NR2E3 ag-1: 23; PG9 binder: inactive; NR1D1 modulator: inactive; NR2E3 ag-2: inactive; NR2E3 agonist cf: inactive; PPARg-NCOR2 ag: inactive

What do the screens show for `C=CCN1C[C@@H](COCc2ccccc2)Oc2cccc(F)c2S1(=O)=O`?
NR1D1 modulator: inactive

Results for CC(=O)N1CCN(c2ccc(OCC3CO[C@](Cn4ccnc4)(c4ccc(Cl)cc4Cl)O3)cc2)CC1 (stereo partly drawn) ?
NR1D1 modulator: inactive

Results for COC(=O)c1cc(C)nc2c1C(=O)C(=O)C=C2N1CCOCC1 ?
NR2E3 ag-1: 38; PG9 binder: inactive; NR1D1 modulator: inactive; NR2E3 ag-2: inactive; NR2E3 agonist cf: 43; PPARg-NCOR2 ag: 57

How did COC(=O)C1CN(Cc2ccccc2)CCS(=O)(=O)N1Cc1ccc(C(F)(F)F)cc1 (stereo not drawn) do in these assays?
NR1D1 modulator: inactive

Results for CCCCOC(=O)CSC1=C(C#N)C(c2ccccc2OCC)C(C#N)C(=O)N1 (stereo not drawn) ?
NR2E3 ag-1: 22; NR2E3 ag-2: inactive; NR2E3 agonist cf: inactive; PPARg-NCOR2 ag: 36

Results for CC1=NN(c2ccc(C)c(C)c2)C(=O)C1C(c1cccc(O)c1)C1C(=O)N(c2ccc(C)c(C)c2)N=C1C (stereo not drawn) ?
NR2E3 ag-1: 21; PG9 binder: inactive; NR1D1 modulator: inactive; NR2E3 ag-2: inactive; NR2E3 agonist cf: inactive; PPARg-NCOR2 ag: inactive

How did COc1ccc(S(=O)(=O)N(C)CC(=O)N2CCC(C)CC2)cc1Cl do in these assays?
NR2E3 ag-1: 22; PG9 binder: inactive; NR1D1 modulator: inactive; NR2E3 ag-2: inactive; NR2E3 agonist cf: inactive; PPARg-NCOR2 ag: inactive

Results for O=C(O)c1ccc2c(c1)[C@@H]1C=CC[C@@H]1[C@H](c1ccccn1)N2 ?
NR2E3 ag-1: 48; PG9 binder: inactive; NR1D1 modulator: inactive; NR2E3 ag-2: inactive; NR2E3 agonist cf: inactive; PPARg-NCOR2 ag: inactive

How did CC1(C)CC(=O)C2=C(C1)NC(SCC(N)=O)=C(C#N)C21CCCCC1 do in these assays?
NR2E3 ag-1: inactive; PG9 binder: inactive; NR1D1 modulator: inactive; NR2E3 ag-2: inactive

What do the screens show for `O=C(C1=C(O)C(=O)N(CCc2ccccc2)C1c1cccnc1)c1ccco1` (stereo not drawn)?
NR2E3 ag-1: 25; PG9 binder: inactive; NR1D1 modulator: inactive; NR2E3 ag-2: inactive; NR2E3 agonist cf: inactive; PPARg-NCOR2 ag: 23

How did Cc1ccc(NC(=O)C2CCCN(S(=O)(=O)c3ccc4[nH]c(=O)ccc4c3)C2)cc1C (stereo not drawn) do in these assays?
NR2E3 ag-1: inactive; PG9 binder: inactive; NR1D1 modulator: inactive; NR2E3 ag-2: inactive

What do the screens show for `O=C(NN1C(=O)/C(=C/C=C/c2ccco2)SC1=S)c1ccncc1`?
NR2E3 ag-1: 25; PG9 binder: inactive; NR1D1 modulator: inactive; NR2E3 ag-2: inactive; NR2E3 agonist cf: inactive; PPARg-NCOR2 ag: inactive

Results for O=C(CN1C(=O)COc2ccccc21)N(Cc1cccnc1)Cc1ccccc1F ?
NR2E3 ag-1: 31; NR1D1 modulator: inactive; NR2E3 ag-2: inactive; NR2E3 agonist cf: inactive; PPARg-NCOR2 ag: inactive

What do the screens show for `CC(C)C[C@@H]1COc2cc(Br)ccc2S(=O)(=O)N1Cc1cn(Cc2ccc(C(F)(F)F)cc2)nn1`?
NR1D1 modulator: inactive

How did COc1ccc(NC(=S)Nc2ccc3nsnc3c2)cc1 do in these assays?
NR2E3 ag-1: 29; PG9 binder: inactive; NR1D1 modulator: inactive; NR2E3 ag-2: inactive; NR2E3 agonist cf: inactive; PPARg-NCOR2 ag: inactive

Results for CCc1cc(-c2n[nH]c(C)c2-c2nc(C)cs2)c(O)cc1OC ?
NR2E3 ag-1: inactive; PG9 binder: inactive; NR1D1 modulator: inactive; NR2E3 ag-2: inactive

What do the screens show for `Cc1cc(NC(=O)c2ccc(Cl)cc2)c(C)cc1O`?
NR2E3 ag-1: inactive; PG9 binder: inactive; NR1D1 modulator: inactive; NR2E3 ag-2: inactive

How did Cn1nc(-c2ccc(Cl)cc2)nc2c(=O)n(C)c(=O)nc1-2 do in these assays?
NR2E3 ag-1: 37; NR2E3 agonist cf: 32; PPARg-NCOR2 ag: 56

How did Cc1ccccc1-c1nc(S(=O)(=O)c2ccccc2)c(NCCN2CCOCC2)o1 do in these assays?
PG9 binder: inactive; NR1D1 modulator: inactive; NR2E3 ag-2: inactive

How did Cc1cccc(-c2nc(=S)c3c(n2Cc2ccco2)CCCC3)c1 do in these assays?
NR2E3 ag-1: 28; PG9 binder: inactive; NR1D1 modulator: inactive; NR2E3 ag-2: inactive; NR2E3 agonist cf: inactive; PPARg-NCOR2 ag: inactive

Results for CCN(CC)c1ccc2c(-c3ccc(S(=O)(=O)O)cc3S(=O)(=O)[O-])c3ccc(=[N+](CC)CC)cc-3oc2c1 ?
NR2E3 ag-1: 46; NR2E3 ag-2: inactive; NR2E3 agonist cf: 41; PPARg-NCOR2 ag: 48

What do the screens show for `COC(=O)c1cc2c(c3c4cc(C)ccc4n(S(=O)(=O)c4ccc(OC)cc4)c13)C(=O)N(Cc1ccc(C(F)(F)F)cc1)C2`?
PG9 binder: inactive; NR1D1 modulator: inactive

How did O=C(/C=C/c1ccccc1Cl)OCC(=O)N1CCc2ccccc21 do in these assays?
PG9 binder: inactive; NR1D1 modulator: inactive; NR2E3 ag-2: inactive

What do the screens show for `Cc1ccc(C)n1-c1ccc(C(=O)O)cc1`?
NR2E3 ag-1: 23; NR2E3 agonist cf: inactive; PPARg-NCOR2 ag: inactive

Results for Nc1ccc2c(c1)C(=O)C(=O)c1ccccc1-2 ?
NR2E3 ag-1: 20; PG9 binder: inactive; NR1D1 modulator: inactive; NR2E3 ag-2: inactive; NR2E3 agonist cf: inactive; PPARg-NCOR2 ag: 48

What do the screens show for `O=C(N1CCC(C(O)(c2ccccc2)c2ccccc2)CC1)n1ncc(C(O)(c2ccccc2)c2ccccc2)n1`?
NR1D1 modulator: inactive

How did c1ccc(OCCSc2nc3ccccc3[nH]2)cc1 do in these assays?
NR2E3 ag-1: inactive; PG9 binder: inactive; NR1D1 modulator: inactive; NR2E3 ag-2: inactive

Results for CCOc1cccc(C2C(C(=O)c3ccc(C)o3)=C(O)C(=O)N2c2nccs2)c1 (stereo not drawn) ?
NR2E3 ag-1: inactive; PG9 binder: inactive; NR1D1 modulator: inactive; NR2E3 ag-2: inactive

Results for Cc1ccccc1CN1CCCCC(NC(=O)Nc2cccc([N+](=O)[O-])c2)C1=O (stereo not drawn) ?
NR1D1 modulator: inactive

What do the screens show for `NNc1ccc([N+](=O)[O-])c2[nH][nH]c(=O)c12`?
PG9 binder: inactive; NR1D1 modulator: inactive; NR2E3 ag-2: inactive

How did CS(=O)(=O)Nc1ccc(-c2n[nH]c(=S)n2-c2ccccc2)cc1 do in these assays?
NR2E3 ag-1: 27; PG9 binder: inactive; NR1D1 modulator: inactive; NR2E3 ag-2: inactive; NR2E3 agonist cf: inactive; PPARg-NCOR2 ag: inactive
